Holding throughout (format): functional
The species entered for assay [1] is Homo sapiens. Description: Number of taste judgments per compound.
Assay [2] is filed under the species Homo sapiens. Description: Experimentally determined perceived intensity of compound at a concentration of 1000 ppm (mean value). The gist of the method: (§1)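 Trained human sensory panel of judges tasted aqueous solutions of the compound. Samples had to be ≥95 weight % pure (HPLC, proton titration, Karl Fischer), non-mutagenic in five Salmonella typhimurium strains with and without microsomal activation, and non-toxic in a single-oral-dose mouse test. Perceived intensity (Ip) was read from time–intensity curves at 4- or 6-s intervals and averaged. Outliers at the 95% level were rejected by t-value. Values reported as mean (2Sm).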

For assay [3], the species on record is Homo sapiens. Description: Percentage of judgments reporting an aftertaste at a concentration of 1000 ppm. The gist of the method: (§2)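 Trained judges tasted aqueous solutions of the compounds, which had to be ≥95 weight percent pure and to have passed mutagenicity and single oral dose toxicity screening. The value is the percentage of panel judgments reporting an aftertaste. Where given, its character is recorded as sweet, bitter or bitter-sweet.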

The species named for assay [4] is Homo sapiens. Description: Sour character at a concentration of 210 ppm (mean value).
The species named for assay [5] is Homo sapiens. Description: Other taste character at a concentration of 210 ppm (mean value). A digest of the protocol: (§3)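 Trained human panel tasted aqueous solutions of each compound. Aftertaste is scored as the percentage of judgments reporting one, with its character coded sweet (s), bitter (b) or bitter-sweet (bs).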
The species named for assay [6] is Homo sapiens. Put plainly: Sweet character at a concentration of 210 ppm (mean value).
The species entered for assay [7] is Homo sapiens. Description: Intensity calculated on a weight basis relative to an 85500 ppm sucrose solution at a concentration of 210 ppm (mean value). A digest of the protocol:
(§4)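 Trained human panel tasted aqueous solutions of purity-checked (≥95 weight percent) compounds cleared for mutagenicity and mouse oral toxicity. Weight-basis intensity I_w = perceived intensity × (85500 ppm sucrose / compound concentration in ppm). The mean is reported with 2S_m limits; data deviating excessively at 95% confidence were rejected by the t-value method.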

For assay [8], the species on record is Homo sapiens. Put plainly: Experimentally determined perceived intensity of compound at a concentration of 210 ppm (mean value). The gist of the method:
as §1

The species named for assay [9] is Homo sapiens. Put plainly: Percentage of judgments reporting an aftertaste at a concentration of 210 ppm and character thereof. The gist of the method:
as §2

For assay [10], the species on record is Homo sapiens. Put plainly: Salty character at a concentration of 210 ppm (mean value).
Assay [11] is filed under the species Homo sapiens. Description: Sweet / Bitter character at a concentration of 210 ppm (mean value); 0/100.
For assay [12], the species on record is Homo sapiens. Put plainly: Intensity calculated on a molar basis relative to a 0.25 M sucrose solution at a concentration of 210 ppm (mean value). The gist of the method:
(§5)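 Trained human judges tasted aqueous solutions of the test compound; compounds were first required to be ≥95 weight percent pure and free of mutagenicity (five Salmonella typhimurium strains, ± microsomal activation) and of single oral dose mouse toxicity. Molar intensity I_m = perceived intensity × (0.25 M sucrose / compound molar concentration). The mean is reported with 2S_m limits; outliers were rejected at 95% confidence by t-value.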

The species named for assay [13] is Homo sapiens. Description: Bitter character at a concentration of 210 ppm (mean value). A digest of the protocol:
(§6)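 Trained human panel tasted aqueous solutions. Each judge reported whether there was an aftertaste and its character (sweet, bitter or bitter-sweet). The value is the percentage of judgments reporting a bitter aftertaste.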

The species entered for assay [14] is Homo sapiens. Description: Percentage of judgments reporting an aftertaste at a concentration of 33.4 ppm and character thereof.
The species named for assay [15] is Homo sapiens. Put plainly: Sour character at a concentration of 33.4 ppm (mean value).
The species named for assay [16] is Homo sapiens. Description: Salty character at a concentration of 33.4 ppm (mean value).
Assay [17] is filed under the species Homo sapiens. Put plainly: Sweet / Bitter character at a concentration of 33.4 ppm (mean value); 66/34.
The species named for assay [18] is Homo sapiens. Put plainly: Intensity calculated on a weight basis relative to an 85500 ppm sucrose solution at a concentration of 33.4 ppm (mean value). The gist of the method: as §4
The species named for assay [19] is Homo sapiens. Description: Bitter character at a concentration of 33.4 ppm (mean value). The gist of the method:
as §6

Assay [20] is filed under the species Homo sapiens. Put plainly: Intensity calculated on a molar basis relative to a 0.25 M sucrose solution at a concentration of 33.4 ppm (mean value). The gist of the method: as §5
The species named for assay [21] is Homo sapiens. Put plainly: Experimentally determined perceived intensity of compound at a concentration of 33.4 ppm (mean value). The gist of the method:
as §1

Assay [22] is filed under the species Homo sapiens. Put plainly: Other taste character at a concentration of 33.4 ppm (mean value). The gist of the method:
(§7)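 Trained human sensory panel (Swartz method) tasted dilute aqueous solutions of the compounds, which had to be ≥95 weight percent pure and free of mutagenicity and toxicity. Taste character is reported as the mean value with 2S_m limits. Data deviating excessively at the 95% confidence level were rejected by the t-value method.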

For assay [23], the species on record is Homo sapiens. Description: Sweet character at a concentration of 33.4 ppm (mean value).
Assay [24] is filed under the species Homo sapiens. Description: Percentage of judgments reporting an aftertaste at a concentration of 1000 ppm and character thereof. A digest of the protocol:
as §2

The species entered for assay [25] is Homo sapiens. Put plainly: Intensity calculated on a weight basis relative to an 85500 ppm sucrose solution at a concentration of 1000 ppm (mean value). The gist of the method: as §4
The species named for assay [26] is Homo sapiens. Put plainly: Other taste character at a concentration of 1000 ppm (mean value). A digest of the protocol:
as §3

For assay [27], the species on record is Homo sapiens. Description: Salty character at a concentration of 1000 ppm (mean value).
The species named for assay [28] is Homo sapiens. Put plainly: Sour character at a concentration of 1000 ppm (mean value).
Assay [29] is filed under the species Homo sapiens. Description: Intensity calculated on a molar basis relative to a 0.25 M sucrose solution at a concentration of 1000 ppm (mean value). The gist of the method:
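Panel-derived mean perceived intensity (Ip) converted to a molar basis by Im = Ip × (0.25 M / Y), where Y is the compound's molar concentration. Reference is a 0.25 M sucrose solution. Reported with limits of 2Sm.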

The species named for assay [30] is Homo sapiens. Description: Sweet character at a concentration of 1000 ppm (mean value).
The species entered for assay [31] is Homo sapiens. Description: Bitter character at a concentration of 1000 ppm (mean value). The gist of the method: as §6
Assay [32] is filed under the species Homo sapiens. Put plainly: Sweet / Bitter character at a concentration of 1000 ppm (mean value); 75/25.
The species entered for assay [33] is Homo sapiens. Description: Experimentally determined perceived intensity of compound at a concentration of 240 ppm (mean value). The gist of the method:
as §1

Assay [34] is filed under the species Homo sapiens. Put plainly: Sweet / Bitter character at a concentration of 240 ppm (mean value); 0/100.
The species entered for assay [35] is Homo sapiens. Description: Other taste character at a concentration of 240 ppm (mean value). The gist of the method:
as §7

For assay [36], the species on record is Homo sapiens. Put plainly: Percentage of judgments reporting an aftertaste at a concentration of 240 ppm and character thereof. The gist of the method: as §2
The species entered for assay [37] is Homo sapiens. Put plainly: Bitter character at a concentration of 240 ppm (mean value). A digest of the protocol: as §6
Assay [38] is filed under the species Homo sapiens. Description: Intensity calculated on a molar basis relative to a 0.25 M sucrose solution at a concentration of 240 ppm (mean value). A digest of the protocol:
as §5

The species named for assay [39] is Homo sapiens. Put plainly: Sour character at a concentration of 240 ppm (mean value). A digest of the protocol:
as §7

Assay [40] is filed under the species Homo sapiens. Put plainly: Intensity calculated on a weight basis relative to an 85500 ppm sucrose solution at a concentration of 240 ppm (mean value). A digest of the protocol: as §4
The species named for assay [41] is Homo sapiens. Description: Salty character at a concentration of 240 ppm (mean value). A digest of the protocol:
as §7

The species entered for assay [42] is Homo sapiens. Description: Sweet character at a concentration of 240 ppm (mean value). The gist of the method: as §7

On to `COc1ccc(CCC(=O)OC2C[C@](O)(C(=O)O)C[C@@H](O)[C@H]2O)cc1O` (some centres not stated), for which the Judgments in the assay filed under Homo sapiens [1] amounted to 1; in the assay filed under Homo sapiens [3], 0. This molecule also displayed an IP in the assay filed under Homo sapiens [2] of 0.

As for `COc1ccc(CC/C(=N\O)c2c(O)cc(OCC(=O)[O-])cc2O)cc1O.[Na+]`, the Taste character stood at 26 in the assay listed under Homo sapiens [4]; 0 in the assay listed under Homo sapiens [5]; 0 in the assay filed under Homo sapiens [6]; 0 in the assay listed under Homo sapiens [10]; 0 in the assay listed under Homo sapiens [11]; 74 in the assay filed under Homo sapiens [13]. Further, the Judgments in the assay filed under Homo sapiens [1] is 12; in the assay filed under Homo sapiens [9] it was 0. The IW in the assay filed under Homo sapiens [7] is given as 110. In the assay filed under Homo sapiens [8], this molecule came in with an IP of 0.2. Besides, the IM in the assay filed under Homo sapiens [12] is recorded as 130.

Consider `COc1ccc(C2CC(=O)c3c(O)cccc3O2)cc1O` (configuration not stated), for which the results for the Judgments in the assay filed under Homo sapiens [1] and in the assay listed under Homo sapiens [14] were 8 and 42, respectively. Also, the Taste character was 6 in the assay listed under Homo sapiens [15]; 0 in the assay filed under Homo sapiens [16]; 66 in the assay filed under Homo sapiens [17]; 32 in the assay listed under Homo sapiens [19]; 0 in the assay listed under Homo sapiens [22]; 62 in the assay filed under Homo sapiens [23]. The IW in the assay listed under Homo sapiens [18] was 1700. The IM in the assay listed under Homo sapiens [20] is reported as 1400. Besides, the IP in the assay filed under Homo sapiens [21] is given as 0.68.

On to `COc1ccc(CCC(=O)c2c(O)cc(OCCN)cc2O)cc1O`, for which the Judgments in the assay filed under Homo sapiens [1] was found to be 1; in the assay filed under Homo sapiens [24], 100. Besides, the IW in the assay filed under Homo sapiens [25] is reported as 86. Also, the IP in the assay filed under Homo sapiens [2] is reported as 1. The Taste character amounted to 0 in the assay listed under Homo sapiens [26]; 0 in the assay filed under Homo sapiens [27]; 0 in the assay listed under Homo sapiens [28]; 75 in the assay listed under Homo sapiens [30]; 25 in the assay filed under Homo sapiens [31]; 75 in the assay filed under Homo sapiens [32]. In the assay listed under Homo sapiens [29], the IM is 87.

With `COc1ccc(CCCc2c(O)cc(OCC(=O)[O-])cc2O)cc1O.[Na+]`, the Judgments in the assay listed under Homo sapiens [1] worked out at 12; in the assay filed under Homo sapiens [36], 0. This molecule also came in with an IP in the assay filed under Homo sapiens [33] of 0.01. For the same molecule, the Taste character in the assay listed under Homo sapiens [34] is given as 0; in the assay listed under Homo sapiens [35], 0; in the assay filed under Homo sapiens [37], 100; in the assay filed under Homo sapiens [39], 0; in the assay listed under Homo sapiens [41], 0; in the assay filed under Homo sapiens [42], 0. Further, in the assay filed under Homo sapiens [38], the IM is recorded as 4. Moreover, the IW in the assay filed under Homo sapiens [40] is given as 4.

The values are drawn from ChEMBL document CHEMBL1121813, “Dihydrochalcone sweeteners. A study of the atypical temporal phenomena” (1981).
